Test results taken from ChEMBL document CHEMBL5058577, “EUbOPEN Chemogenomics Library 2 (Multiplex)” (2022).

Tested on: U2OS
Experiment: Multiplex assay against U2OS
Format: toxicity, cell-based
Conditions: human
Outline: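 At seeding, live cells were stained with Hoechst33342, BioTracker Green Microtubule Cytoskeleton Dye, MitoTracker Red and Annexin V Alexa Fluor 680. After compound addition they were imaged on a CQ1 microscope at 37°C and 5% CO2, and CellPathfinder machine-learning gating sorted them into Hoechst high-intensity objects or normal cells, with normal cells further split into healthy, pyknosed or fragmented nuclei and pyknosed cells into mitotic or apoptotic. Tubulin, mitochondrial-mass and membrane-permeability phenotypes are given as per cents of cells with healthy nuclei.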

[1] = 12 h, 1 µM, compound concentration 1 uM, replicate 1
[2] = 12 h, 1 µM, compound concentration 1 uM, replicate 2
[3] = 12 h, 10 µM, compound concentration 10 uM, replicate 1
[4] = 12 h, 10 µM, compound concentration 10 uM, replicate 2
[5] = 24 h, 1 µM, compound concentration 1 uM, replicate 1
[6] = 24 h, 1 µM, compound concentration 1 uM, replicate 2
[7] = 24 h, 10 µM, compound concentration 10 uM, replicate 1
[8] = 24 h, 10 µM, compound concentration 10 uM, replicate 2
[9] = 48 h, 1 µM, compound concentration 1 uM, replicate 1
[10] = 48 h, 1 µM, compound concentration 1 uM, replicate 2
[11] = 48 h, 10 µM, compound concentration 10 uM, replicate 1
[12] = 48 h, 10 µM, compound concentration 10 uM, replicate 2

SMILES: CN(C)CCCc1cc(C(=O)Nc2ccc(-c3ccncc3)cc2)ccc1O.Cl.Cl
- Population Apoptotic (%) [1]: 89%
- Population Fragmented Nuclei (%) [1]: 29%
- Population Healthy Nuclei (%) [1]: 60%
- Population Hoechst High Intensity Objects (%) [1]: 2%
- Population Membrane Permeable-Phenotype (%) [1]: 6%
- Population Mitochondria Different-Phenotype (%) [1]: 0%
- Population Mitotic Cells (%) [1]: 10%
- Population Normal (%) [1]: 97%
- Population Pyknosed Nuclei (%) [1]: 9%
- Population Tubulin-Different-Phenotype (%) [1]: 3%
- Total Cell Count [1]: 199
- Population Apoptotic (%) [2]: 100%
- Population Fragmented Nuclei (%) [2]: 10%
- Population Healthy Nuclei (%) [2]: 75%
- Population Hoechst High Intensity Objects (%) [2]: 0%
- Population Membrane Permeable-Phenotype (%) [2]: 2%
- Population Mitochondria Different-Phenotype (%) [2]: 1%
- Population Mitotic Cells (%) [2]: 0%
- Population Normal (%) [2]: 99%
- Population Pyknosed Nuclei (%) [2]: 13%
- Population Tubulin-Different-Phenotype (%) [2]: 0%
- Total Cell Count [2]: 124
- Population Apoptotic (%) [3]: 77%
- Population Fragmented Nuclei (%) [3]: 28%
- Population Healthy Nuclei (%) [3]: 62%
- Population Hoechst High Intensity Objects (%) [3]: 4%
- Population Membrane Permeable-Phenotype (%) [3]: 7%
- Population Mitochondria Different-Phenotype (%) [3]: 1%
- Population Mitotic Cells (%) [3]: 22%
- Population Normal (%) [3]: 95%
- Population Pyknosed Nuclei (%) [3]: 9%
- Population Tubulin-Different-Phenotype (%) [3]: 2%
- Total Cell Count [3]: 237
- Population Apoptotic (%) [4]: 42%
- Population Fragmented Nuclei (%) [4]: 24%
- Population Healthy Nuclei (%) [4]: 63%
- Population Hoechst High Intensity Objects (%) [4]: 1%
- Population Membrane Permeable-Phenotype (%) [4]: 4%
- Population Mitochondria Different-Phenotype (%) [4]: 8%
- Population Mitotic Cells (%) [4]: 57%
- Population Normal (%) [4]: 98%
- Population Pyknosed Nuclei (%) [4]: 12%
- Total Cell Count [4]: 113
- Population Apoptotic (%) [5]: 100%
- Population Fragmented Nuclei (%) [5]: 28%
- Population Healthy Nuclei (%) [5]: 65%
- Population Hoechst High Intensity Objects (%) [5]: 2%
- Population Membrane Permeable-Phenotype (%) [5]: 5%
- Population Mitochondria Different-Phenotype (%) [5]: 2%
- Population Mitotic Cells (%) [5]: 0%
- Population Normal (%) [5]: 97%
- Population Pyknosed Nuclei (%) [5]: 6%
- Population Tubulin-Different-Phenotype (%) [5]: 3%
- Total Cell Count [5]: 247
- Population Apoptotic (%) [6]: 94%
- Population Fragmented Nuclei (%) [6]: 11%
- Population Healthy Nuclei (%) [6]: 77%
- Population Hoechst High Intensity Objects (%) [6]: 4%
- Population Membrane Permeable-Phenotype (%) [6]: 7%
- Population Mitochondria Different-Phenotype (%) [6]: 5%
- Population Mitotic Cells (%) [6]: 5%
- Population Normal (%) [6]: 95%
- Population Pyknosed Nuclei (%) [6]: 11%
- Population Tubulin-Different-Phenotype (%) [6]: 5%
- Total Cell Count [6]: 178
- Population Apoptotic (%) [7]: 72%
- Population Fragmented Nuclei (%) [7]: 28%
- Population Healthy Nuclei (%) [7]: 58%
- Population Hoechst High Intensity Objects (%) [7]: 4%
- Population Membrane Permeable-Phenotype (%) [7]: 6%
- Population Mitochondria Different-Phenotype (%) [7]: 3%
- Population Mitotic Cells (%) [7]: 27%
- Population Normal (%) [7]: 95%
- Population Pyknosed Nuclei (%) [7]: 13%
- Population Tubulin-Different-Phenotype (%) [7]: 1%
- Total Cell Count [7]: 257
- Population Apoptotic (%) [8]: 66%
- Population Fragmented Nuclei (%) [8]: 21%
- Population Healthy Nuclei (%) [8]: 63%
- Population Hoechst High Intensity Objects (%) [8]: 0%
- Population Membrane Permeable-Phenotype (%) [8]: 4%
- Population Mitochondria Different-Phenotype (%) [8]: 8%
- Population Mitotic Cells (%) [8]: 33%
- Population Normal (%) [8]: 100%
- Population Pyknosed Nuclei (%) [8]: 15%
- Population Tubulin-Different-Phenotype (%) [8]: 2%
- Total Cell Count [8]: 118
- Population Apoptotic (%) [9]: 88%
- Population Fragmented Nuclei (%) [9]: 25%
- Population Healthy Nuclei (%) [9]: 69%
- Population Hoechst High Intensity Objects (%) [9]: 3%
- Population Membrane Permeable-Phenotype (%) [9]: 5%
- Population Mitochondria Different-Phenotype (%) [9]: 3%
- Population Mitotic Cells (%) [9]: 11%
- Population Normal (%) [9]: 96%
- Population Pyknosed Nuclei (%) [9]: 5%
- Population Tubulin-Different-Phenotype (%) [9]: 3%
- Total Cell Count [9]: 338
- Population Apoptotic (%) [10]: 93%
- Population Fragmented Nuclei (%) [10]: 15%
- Population Healthy Nuclei (%) [10]: 71%
- Population Membrane Permeable-Phenotype (%) [10]: 7%
- Population Mitotic Cells (%) [10]: 6%
- Population Pyknosed Nuclei (%) [10]: 13%
- Population Tubulin-Different-Phenotype (%) [10]: 4%
- Total Cell Count [10]: 259
- Population Apoptotic (%) [11]: 74%
- Population Fragmented Nuclei (%) [11]: 25%
- Population Healthy Nuclei (%) [11]: 61%
- Population Hoechst High Intensity Objects (%) [11]: 5%
- Population Membrane Permeable-Phenotype (%) [11]: 5%
- Population Mitochondria Different-Phenotype (%) [11]: 3%
- Population Mitotic Cells (%) [11]: 25%
- Population Normal (%) [11]: 94%
- Population Pyknosed Nuclei (%) [11]: 12%
- Population Tubulin-Different-Phenotype (%) [11]: 5%
- Total Cell Count [11]: 352
- Population Apoptotic (%) [12]: 68%
- Population Fragmented Nuclei (%) [12]: 20%
- Population Healthy Nuclei (%) [12]: 63%
- Population Hoechst High Intensity Objects (%) [12]: 4%
- Population Membrane Permeable-Phenotype (%) [12]: 13%
- Population Mitochondria Different-Phenotype (%) [12]: 8%
- Population Mitotic Cells (%) [12]: 32%
- Population Normal (%) [12]: 95%
- Population Pyknosed Nuclei (%) [12]: 16%
- Population Tubulin-Different-Phenotype (%) [12]: 9%
- Total Cell Count [12]: 160
